Test [1] concerns the target T1, Beta-secretase 1 (Homo sapiens, UniProt P56817). Put plainly: Inhibition of human BACE1 (1 to 460 residues) expressed in baculovirus expression system at 50 uM using Rh-EVNLDAEFK-quencher as substrate after 90 mins by FRET assay. In a few lines:
(§1)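 FRET kit assay, manufacturer's protocol with small modifications. Compounds were taken from DMSO stocks and diluted in assay buffer (50 mM sodium acetate, pH 4.5). Substrate and compound were mixed, then enzyme (1 U/mL) was added to start the reaction. After about 90 min at room temperature, 2.5 M sodium acetate stop solution was added. Read-out was fluorescence at Ex 545/Em 585 nm. Triplicate wells, 3–4 independent experiments, mean ± SEM; OM99 served as reference inhibitor.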

Test [2] deals with T1, Beta-secretase 1. In words: Inhibition of human BACE1 (1 to 460 residues) expressed in baculovirus expression system at 10 uM using Rh-EVNLDAEFK-quencher as substrate after 90 mins by FRET assay. In a few lines: as §1
Test [3] addresses T1, Beta-secretase 1. In words: Inhibition of human BACE1 (1 to 460 residues) expressed in baculovirus expression system using Rh-EVNLDAEFK-quencher as substrate after 90 mins by FRET assay. Put shortly: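 FRET kit assay, manufacturer's protocol with small modifications. Compounds were taken from DMSO stocks and diluted in assay buffer (50 mM sodium acetate, pH 4.5). Substrate and compound were mixed, then enzyme (1 U/mL) was added to start the reaction. After about 90 min at room temperature, 2.5 M sodium acetate stop solution was added. Triplicate wells, 3–4 independent experiments, mean ± SEM; OM99 served as reference inhibitor.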

Where only a bound is given, the exact number is not on record here.

T1 sequence (P56817 whole entry, the tested form may be a part): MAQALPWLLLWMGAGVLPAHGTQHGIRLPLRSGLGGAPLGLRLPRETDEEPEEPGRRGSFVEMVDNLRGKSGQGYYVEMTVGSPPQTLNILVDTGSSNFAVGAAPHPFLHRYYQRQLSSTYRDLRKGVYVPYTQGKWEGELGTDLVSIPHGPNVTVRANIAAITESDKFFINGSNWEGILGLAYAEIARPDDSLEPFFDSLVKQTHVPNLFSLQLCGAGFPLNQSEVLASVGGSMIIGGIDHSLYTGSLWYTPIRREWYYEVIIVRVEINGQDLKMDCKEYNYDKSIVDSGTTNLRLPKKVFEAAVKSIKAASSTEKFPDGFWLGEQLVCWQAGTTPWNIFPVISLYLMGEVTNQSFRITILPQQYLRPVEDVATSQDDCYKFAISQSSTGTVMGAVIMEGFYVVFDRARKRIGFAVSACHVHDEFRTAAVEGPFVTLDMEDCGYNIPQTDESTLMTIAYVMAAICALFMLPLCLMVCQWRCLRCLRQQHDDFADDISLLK

`Cc1cccn2c(NC3CCCCC3)c(-c3ccc(OCCCN4C(=O)c5ccccc5C4=O)cc3)nc12`: the inhibition (as a rule, the drop in the measured response relative to a control, in per cent) at Beta-secretase 1 [1] came out at 69.4%; on Beta-secretase 1 [2], 44.4%.
Regarding `O=C1c2ccccc2C(=O)N1CCCOc1ccc(-c2nc3ccccn3c2NC2CCCCC2)cc1`, the inhibition at Beta-secretase 1 [1] and against Beta-secretase 1 [2] was below 10% in each case.
Regarding `COc1cc(-c2nc3ccc(Cl)cn3c2NC(C)(C)C)ccc1OCCCN1C(=O)c2ccccc2C1=O`, the inhibition on Beta-secretase 1 [1] came to 37.9%; on Beta-secretase 1 [2], 19.4%.
For the compound `Cc1ccn2c(NC3CCCCC3)c(-c3ccc(OCCCN4C(=O)c5ccccc5C4=O)cc3)nc2c1`, the inhibition is 100% against Beta-secretase 1 [1] and 61.3% against Beta-secretase 1 [2]. Further, at Beta-secretase 1 [3], the midpoint of inhibition, the IC50, lay at 2.84 µM.
`O=C1c2ccccc2C(=O)N1CCCOc1ccc(-c2nc3ccc(Cl)cn3c2NC2CCCCC2)cc1`: the inhibition came to 19.6% on Beta-secretase 1 [1] and 11.5% against Beta-secretase 1 [2].
`COc1cc(-c2nc3ccc(Br)cn3c2NC2CCCCC2)ccc1OCCCN1C(=O)c2ccccc2C1=O`: the inhibition is 43.2% at Beta-secretase 1 [1] and 36.7% against Beta-secretase 1 [2].
Turning to `COc1cc(-c2nc3ccc(Cl)cn3c2NC2CCCCC2)ccc1OCCCN1C(=O)c2ccccc2C1=O`, the values for the inhibition against Beta-secretase 1 [1] and against Beta-secretase 1 [2] were 88.1% and 26.9%, respectively. Further, on Beta-secretase 1 [3], the concentration for half-maximal inhibition (IC50) – broadly, the point on the concentration scale where inhibition reaches its midpoint – was found to be 14.9 µM.
In the case of `Cc1ccn2c(NC(C)(C)C)c(-c3ccc(OCCCN4C(=O)c5ccccc5C4=O)cc3)nc2c1`, the inhibition came to 18.3% against Beta-secretase 1 [1] and 24.2% against Beta-secretase 1 [2].
With `COc1cc(-c2nc3ccccn3c2NC2CCCCC2)ccc1OCCCN1C(=O)c2ccccc2C1=O`, the inhibition was 69.5% against Beta-secretase 1 [1] and 29.3% against Beta-secretase 1 [2].
As to `Cc1cccc2nc(-c3ccc(OCCCN4C(=O)c5ccccc5C4=O)cc3)c(NC3CCCCC3)n12`, the inhibition against Beta-secretase 1 [1] was determined as 87.9%; on Beta-secretase 1 [2], 61.5%. For the same compound, the half-inhibitory concentration (IC50) on Beta-secretase 1 [3] was determined as 5.93 µM.
`CC(C)(C)Nc1c(-c2ccc(OCCCN3C(=O)c4ccccc4C3=O)cc2)nc2ccc(Br)cn12`: the inhibition against Beta-secretase 1 [1] stood at 34.3%; against Beta-secretase 1 [2] it was 7.87%.
Turning to `COc1cc(-c2nc3ccc(Br)cn3c2NC(C)(C)C)ccc1OCCCN1C(=O)c2ccccc2C1=O`, the inhibition at Beta-secretase 1 [1] was found to be 48.7%; against Beta-secretase 1 [2] it was 33.2%.
With `O=C1c2ccccc2C(=O)N1CCCOc1ccc(-c2nc3ccc(Br)cn3c2NC2CCCCC2)cc1`, the results for the inhibition against Beta-secretase 1 [1] and on Beta-secretase 1 [2] were 45.3% and 32.2%, respectively.
On to `CC(C)(C)Nc1c(-c2ccc(OCCCN3C(=O)c4ccccc4C3=O)cc2)nc2ccc(Cl)cn12`, for which the inhibition stood at 33% at Beta-secretase 1 [1] and 17.7% against Beta-secretase 1 [2].
Take `Cc1ccc2nc(-c3ccc(OCCCN4C(=O)c5ccccc5C4=O)cc3)c(NC3CCCCC3)n2c1`: the results for the inhibition against Beta-secretase 1 [1] and at Beta-secretase 1 [2] were 63.7% and 37.6%, respectively. Besides, the IC50 against Beta-secretase 1 [3] worked out at 29.4 µM.

The values are drawn from ChEMBL document CHEMBL4190277, “Discovery of imidazopyridines containing isoindoline-1,3-dione framework as a new class of BACE1 inhibitors: Design, synthesis and SAR analysis” (Eur J Med Chem, 2017).
